Consider 9 molecules from ChEMBL document CHEMBL1129487, “In vivo biodistribution, pharmacokinetic parameters, and brain uptake of 5-halo-y-methoxy(or ethoxy)-5,6-dihydro-3'-azido-3'-deoxythymidine diastereomers as potential prodrugs of 3'-azido-3'-deoxythymidine” (J Med Chem, 1996).

Data set [1] can be described thus: Concentration in mouse blood 60 min post injection at a dose 240 mocromol/kg. Type of data set: ADME, organism-based. The conditions noted are these: whole blood. The essentials:
(§1)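 Balb/c mice given 240 µmol/kg iv of the test diastereomer (10% DMSO/water vehicle, tail vein). Blood was drawn by cardiac puncture into heparinized syringe at 15, 20, 60 and 90 min. FIAU was added as internal standard, and the sample was extracted by Sep-Pak. AZT and parent were measured by C18 HPLC (water:methanol 7:3, UV 265 nm). Values are the average of two experiments.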

A short description of data set [2]: Concentration in mouse blood 20 min post injection at a dose 240 mocromol/kg. The data set is classed as ADME, organism-based. The conditions noted are these: whole blood. The essentials:
as §1

For data set [3], the species on record is Mus musculus. In words: Thymidine Influx Inhibition constant for the compound in fresh Murine Erythrocytes. The data set is classed as functional. The essentials: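 Erythrocytes from B6D2F1 mice, 10% hematocrit in HEPES-buffered saline, were given [methyl-3H]-thymidine (0.1–1.0 mM, four levels) with or without test compound (0.1–2.5 mM, four levels). Zero-trans influx ran 3 s and was stopped with 10 µM NBMPR (final). Cells were perchloric acid extracted and counted, with the zero-time blank subtracted. Ki came from a Dixon plot (1/v vs i), in duplicate.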

Data set [4] in a line: Concentration in mouse blood 90 min post injection at a dose 240 mocromol/kg. Type of data set: ADME. As to conditions: whole blood. Summed up:
as §1

Data set [5] is described as follows: Concentration in mouse blood 15 min post injection at a dose 240 mocromol/kg. Type of data set: ADME, organism-based. As to conditions: whole blood. Summed up: as §1
Data set [6] is described as follows: Partition coefficient for 1-octanol/water was evaluated. The data set is classed as physicochemical.
Data set [7] relates to Mus musculus. As to the kind of experiment: Pharmacokinetic parameter AUC for the compound after intravenous administration into BALB/c Mice in plasma samples. More on the design: concentration or dose not given beside the values. The conditions noted are these: in vivo. Type of data set: ADME, organism-based. Summed up:
(§2)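 Tail-vein injection in Balb/c mice at 144 µmol/kg, dissolved in 10% DMSO/water. Three mice per time point were killed by CO2, and blood was taken by cardiac puncture. With FIAU as internal standard, supernatant was Sep-Pak extracted. AZT was quantified by C18 HPLC (water:methanol 7:3, 265 nm; detection limit about 0.5 µg/mL). AUC covers 0 to last sample; t1/2 is from a one-compartment model.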

Data set [8] is described as follows: Half-life for the compound after intravenous administration into BALB/c Mice in plasma samples. The conditions noted are these: mouse. The data set is classed as ADME, organism-based. Summed up: as §2
For data set [9], the species on record is Mus musculus. As to the kind of experiment: Quantity of anylate in P1 subregion in mouse brain that contains nuclei and cell debris, after Jugular Vein Injection. The data set is classed as functional. Summed up:
(§3)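 Brains were pooled from five mice, with cerebella removed, in 0.32 M sucrose. Homogenate was centrifuged at 0-4 °C: P1 at 1000g 10 min, P2 at 10000g 30 min, P3 at 100000g 1 h, S3 supernatant. Protein was by Lowry. Pellets were Protosol-solubilized at 55 °C, then counted by combustion/scintillation.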

The species entered for data set [10] is Mus musculus. As to the kind of experiment: Distribution of analyte (pmol/mg) in mouse brain regions after Jugular Vein Injection into pons and medulla. The data set is classed as ADME, organism-based. The conditions noted are these: in vivo, iv.
For data set [11], the species on record is Mus musculus. As to the kind of experiment: Percentage of total protein recovered in P1 subregion in mouse brain that contains nuclei and cell debris, after Jugular Vein Injection. As to conditions: in vivo, iv. The data set is classed as ADME, organism-based. Summed up:
as §3

Data set [12] is filed under the species Mus musculus. As to the kind of experiment: Percentage of total protein recovered in P3 subregion in mouse brain that contains microsomal fraction after Jugular Vein Injection. Type of data set: ADME, organism-based. The conditions noted are these: iv. Summed up: as §3
For data set [13], the species on record is Mus musculus. In words: Quantity of anylate in S3 which is the soluble fraction in mouse brain after Jugular Vein Injection. The data set is classed as functional. Summed up: as §3
For data set [14], the species on record is Mus musculus. In words: Distribution of analyte (pmol/mg) in mouse brain regions after Jugular Vein Injection into rest of the brain. The conditions noted are these: in vivo, iv. The data set is classed as ADME, organism-based.
For data set [15], the species on record is Mus musculus. As to the kind of experiment: Percentage of radioactivity in P3 subregion in mouse brain that contains microsomal fraction after Jugular Vein Injection. The data set is classed as ADME, organism-based. As to conditions: in vivo, iv. The essentials:
as §3

The species named for data set [16] is Mus musculus. As to the kind of experiment: Distribution of analyte (pmol/mg) in mouse brain regions after Jugular Vein Injection into hypothalamus. Type of data set: ADME, organism-based. As to conditions: in vivo, iv.
For data set [17], the species on record is Mus musculus. As to the kind of experiment: Distribution of analyte (pmol/mg) in mouse brain regions after Jugular Vein Injection into hippocampus. As to conditions: in vivo, iv. The data set is classed as ADME, organism-based.
For data set [18], the species on record is Mus musculus. In words: Distribution of analyte (pmol/mg) in mouse brain regions after Jugular Vein Injection into cerebellum. Type of data set: ADME, organism-based. As to conditions: in vivo, iv.
For data set [19], the species on record is Mus musculus. As to the kind of experiment: Percentage of total protein recovered in S3 which is the soluble fraction in mouse brain after Jugular Vein Injection. The conditions noted are these: in vivo, iv.
The species named for data set [20] is Mus musculus. In words: Distribution of analyte (pmol/mg) in mouse brain regions after Jugular Vein Injection into striatum. The data set is classed as ADME, organism-based. The conditions noted are these: in vivo, iv.
Data set [21] is filed under the species Mus musculus. In words: Percentage of total protein recovered in P2 subregion in mouse brain that contains myelin fragments, synaptosomes (pinched-nerve endings), and mitochondria after Jugular Vein Injection. Type of data set: ADME, organism-based. The conditions noted are these: in vivo, iv. The essentials:
as §3

Data set [22] is filed under the species Mus musculus. In words: Percentage of radioactivity in P1 subregion in mouse brain that contains nuclei and cell debris, after Jugular Vein Injection. The data set is classed as ADME, organism-based. The conditions noted are these: in vivo, iv. Summed up: as §3
Data set [23] is filed under the species Mus musculus. As to the kind of experiment: Quantity of anylate in P2 subregion in mouse brain that contains myelin fragments, synaptosomes (pinched-nerve endings), and mitochondria after Jugular Vein Injection. Type of data set: functional, organism-based. The essentials: as §3
The species entered for data set [24] is Mus musculus. In words: Percentage of radioactivity in S3 which is the soluble fraction in mouse brain after Jugular Vein Injection. Type of data set: ADME, organism-based. As to conditions: in vivo, iv. The essentials: as §3
For data set [25], the species on record is Mus musculus. In words: Quantity of anylate in P3 subregion in mouse brain that contains microsomal fraction after Jugular Vein Injection. Type of data set: functional, organism-based. Summed up: as §3
Data set [26] is filed under the species Mus musculus. As to the kind of experiment: Distribution of analyte (pmol/mg) in mouse brain regions after Jugular Vein Injection into cortex. Type of data set: ADME, organism-based. As to conditions: in vivo, iv.
For data set [27], the species on record is Mus musculus. In words: Percentage of radioactivity in P2 subregion in mouse brain that contains myelin fragments, synaptosomes (pinched-nerve endings), and mitochondria after Jugular Vein Injection. Type of data set: ADME, organism-based. As to conditions: in vivo, iv. The essentials: as §3

`CO[C@H]1N(C2CC(N=[N+]=[N-])C(CO)O2)C(=O)NC(=O)[C@]1(C)Cl` (stereo not given in full) came in with a concentration at 1 h in data set [1] of 16300 ng/mL. Besides, the concentration at 20 min in data set [2] is 12500 ng/mL. This molecule also yielded a Ki in the data set listed under Mus musculus [3] of 360 µM. In addition, the concentration at […] in data set [4] turned out to be 1100 ng/mL. This molecule displayed a concentration at 0.25 h in data set [5] of 28800 ng/mL. This molecule returned a Partition coefficient in data set [6] of 7.6.

Turning to `CO[C@@H]1N(C2CC(N=[N+]=[N-])C(CO)O2)C(=O)NC(=O)[C@@]1(C)Br` (stereo not given in full), the AUC in the data set with Mus musculus [7] is 13500 ng·h/mL. The molecule further registered a Ki in the data set filed under Mus musculus [3] of 500 µM. In addition, the half-life in [8] was 31.1 min. Moreover, in data set [6], the Partition coefficient was found to be 16.7.

`CO[C@H]1N(C2CC(N=[N+]=[N-])C(CO)O2)C(=O)NC(=O)[C@@]1(C)Cl` (stereo not given in full) displayed a Ki in the data set listed under Mus musculus [3] above 1500 µM. The Partition coefficient in data set [6] was 3.3.

On to `Cc1cn([C@H]2C[C@H](N=[N+]=[N-])[C@@H](CO)O2)c(=O)[nH]c1=O` [ZIDOVUDINE], for which, in [2], the concentration at 20 min stood at 2500 ng/mL. The AUC in the data set on Mus musculus [7] was 11800 ng·h/mL. The affinity in the data set listed under Mus musculus [3], expressed as Ki, was 1330 µM. The concentration at […] in data set [4] was below 1000 ng/mL. Besides, the concentration at 0.25 h in data set [5] came to 2500 ng/mL. This molecule yielded a half-life in data set [8] of 23.5 min. This molecule yielded a Partition coefficient in data set [6] of 1.3.

Turning to `CO[C@H]1N(C2CC(N=[N+]=[N-])C(CO)O2)C(=O)NC(=O)[C@]1(C)I` (stereo not given in full), the AUC in the data set with Mus musculus [7] was determined as 12500 ng·h/mL. Also, the affinity in the data set listed under Mus musculus [3] corresponds to a Ki of 350 µM. For the same molecule, in data set [8], the half-life was determined as 33.6 min. This molecule also came in with a Partition coefficient in data set [6] of 10.6.

With `CCO[C@H]1N(C2CC(N=[N+]=[N-])C(CO)O2)C(=O)NC(=O)[C@]1(C)Br` (stereo not given in full), the Quantity in the data set listed under Mus musculus [9] was determined as 3.96 pmol/mg; in the data set listed under Mus musculus [13], 27.8 pmol/mg; in the data set listed under Mus musculus [23], 1.62 pmol/mg; in the data set filed under Mus musculus [25] it was 1.21 pmol/mg. Further, the Distribution in the data set filed under Mus musculus [10] came to 0.62 pmol/mg; in the data set filed under Mus musculus [11], 11.9%; in the data set listed under Mus musculus [12], 17.6%; in the data set listed under Mus musculus [14], 0.83 pmol/mg; in the data set filed under Mus musculus [15] it was 2.4%; in the data set listed under Mus musculus [16], 1.1 pmol/mg. Also, the Distribution in the data set listed under Mus musculus [17] amounted to 1.1 pmol/mg; in the data set filed under Mus musculus [18], 0.66 pmol/mg; in the data set listed under Mus musculus [19] it was 27.5%; in the data set filed under Mus musculus [20], 0.85 pmol/mg; in the data set listed under Mus musculus [21], 43%; in the data set filed under Mus musculus [22], 5.2%. Also, the Distribution in the data set listed under Mus musculus [24] amounted to 84.7%; in the data set listed under Mus musculus [26], 0.66 pmol/mg; in the data set listed under Mus musculus [27], 7.7%.

In the case of `CO[C@H]1N(C2CC(N=[N+]=[N-])C(CO)O2)C(=O)NC(=O)[C@]1(C)Br` (stereo not given in full), the Quantity stood at 2.08 pmol/mg in the data set filed under Mus musculus [9], 21.8 pmol/mg in the data set listed under Mus musculus [13], 0.65 pmol/mg in the data set filed under Mus musculus [23] and 0.98 pmol/mg in the data set filed under Mus musculus [25]. For the same molecule, the Distribution amounted to 0.66 pmol/mg in the data set filed under Mus musculus [10]; 13.3% in the data set filed under Mus musculus [11]; 8.7% in the data set filed under Mus musculus [12]; 0.71 pmol/mg in the data set listed under Mus musculus [14]; 1.4% in the data set filed under Mus musculus [15]; 1.32 pmol/mg in the data set listed under Mus musculus [16]. Further, the Distribution in the data set listed under Mus musculus [17] worked out at 0.71 pmol/mg; in the data set listed under Mus musculus [18], 0.72 pmol/mg; in the data set listed under Mus musculus [19], 24.9%; in the data set filed under Mus musculus [20] it was 0.88 pmol/mg; in the data set listed under Mus musculus [21] it was 53.1%; in the data set listed under Mus musculus [22] it was 4.6%. Further, the Distribution in the data set listed under Mus musculus [24] turned out to be 88.4%; in the data set filed under Mus musculus [26], 0.71 pmol/mg; in the data set filed under Mus musculus [27] it was 5.6%. Further, in the data set on Mus musculus [7], the AUC was determined as 6740 ng·h/mL. The same molecule showed a Ki in the data set filed under Mus musculus [3] of 450 µM. In data set [8], this molecule returned a half-life of 41.8 min. The molecule also displayed a Partition coefficient in data set [6] of 13.2.

For `CO[C@@H]1N(C2CC(N=[N+]=[N-])C(CO)O2)C(=O)NC(=O)[C@@]1(C)I` (stereo not given in full), in the data set with Mus musculus [7], the area under the curve (AUC) was 9820 ng·h/mL. In addition, the affinity in the data set filed under Mus musculus [3], expressed as Ki, was 200 µM. In addition, the half-life in data set [8] stood at 149 min. The same molecule yielded a Partition coefficient in data set [6] of 18.8.

In the data set listed under Mus musculus [3], `O=c1ccn([C@H]2C[C@H](O)[C@@H](CO)O2)c(=O)[nH]1` [DEOXYURIDINE] yielded a Ki of 125 µM.
